From ChEMBL document CHEMBL1153231, “Novel thioamide derivatives as neutral CB1 receptor antagonists” (Bioorg Med Chem Lett, 2010)
≈ marks a conversion by molar mass, not a printed value.

Key:
Cannabinoid receptor 1 = Cannabinoid receptor 1 (Homo sapiens, UniProt P21554); test: Agonist activity at human CB1 receptor assessed as stimulation of [35S]GTPgammaS binding; type: functional
[1] = Aqueous solubility of the compound; type: physicochemical
[2] = Plasma concentration in mouse at 20 umol/kg, po after 0.5 hrs; type: ADME, organism-based
Summary of the method: (§1)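 Cafeteria-diet-induced obese mice were given repeated peroral doses. Plasma and brain tissue were sampled 0.5 h, 2 h and 6 h after the last dose, and after a 7-day washout. Levels of both the parent thioamide and its carboxamide counterpart were measured in the same samples. Plasma levels are per litre and brain levels per gram of tissue.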

[3] = Drug level in mouse brain at 20 umol/kg, po after 6 hrs; type: ADME, organism-based; summary of the method: as §1
[4] = Plasma concentration in mouse at 20 umol/kg, po after 7 days; type: ADME, organism-based; summary of the method: as §1
[5] = Drug level in mouse brain at 20 umol/kg, po after 0.5 hrs; type: ADME, organism-based; summary of the method: as §1
[6] = Drug level in mouse brain at 20 umol/kg, po after 2 hrs; type: ADME, organism-based; summary of the method: as §1
[7] = Plasma concentration in mouse at 20 umol/kg, po after 2 hrs; type: ADME, organism-based; summary of the method: as §1
[8] = Plasma concentration in mouse at 20 umol/kg, po after 6 hrs; type: ADME, organism-based; summary of the method: as §1
[9] = Drug level in mouse brain at 20 umol/kg, po after 7 days; type: ADME, organism-based; summary of the method: as §1
Mus musculus [10] = test: Reduction in body weight of diet induced obese C57BL/6 mouse at 20-60 umol/kg after 1 week relative to control; type: functional; set-up: scale not given: the % may be the effect or the level left
Summary of the method: (§2)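 The test agents were given perorally to cafeteria-diet-induced obese mice over 1–3 weeks. Body weight was tracked as a percentage of initial body weight and compared with vehicle-treated animals.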

Mus musculus [11] = test: Reduction in body weight of diet induced obese C57BL/6 mouse at 20 umol/kg after 1 to 3 weeks relative to control; type: functional; set-up: scale not given: the % may be the effect or the level left; summary of the method: as §2

Sequence of Cannabinoid receptor 1 (P21554 whole entry): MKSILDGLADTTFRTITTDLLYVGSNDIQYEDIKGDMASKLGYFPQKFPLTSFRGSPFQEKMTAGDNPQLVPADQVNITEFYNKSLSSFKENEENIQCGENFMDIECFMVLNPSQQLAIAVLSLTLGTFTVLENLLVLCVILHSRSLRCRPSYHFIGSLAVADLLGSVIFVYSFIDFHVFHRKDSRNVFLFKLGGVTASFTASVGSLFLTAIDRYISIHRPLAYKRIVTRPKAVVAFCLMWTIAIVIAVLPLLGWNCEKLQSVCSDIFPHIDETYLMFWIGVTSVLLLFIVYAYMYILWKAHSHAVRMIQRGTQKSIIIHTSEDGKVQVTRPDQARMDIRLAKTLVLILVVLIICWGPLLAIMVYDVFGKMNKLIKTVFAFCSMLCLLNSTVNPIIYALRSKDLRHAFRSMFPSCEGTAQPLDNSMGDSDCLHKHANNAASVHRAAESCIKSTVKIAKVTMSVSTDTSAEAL

Row | SMILES | IC50 (Cannabinoid receptor 1) [nM] | solubility [1] [µM] | concentration at 0.5 h [2] [nM] | concentration at 6 h [3] [µmol/g] | concentration at 168 h [4] [nM] | concentration at 0.5 h [5] [µmol/g] | concentration at 2 h [6] [µmol/g] | concentration at 2 h [7] [nM] | concentration at 6 h [8] [nM] | concentration at 168 h [9] [µmol/g] | Activity (Mus musculus [10]) [%] | Activity (Mus musculus [11]) [%]
1 | O=C(NC1CCCCC1)c1cnc(-c2ccc(Cl)cc2)c(-c2ccc(Cl)cc2)n1 | 16.6 | < 0.1 | – | – | – | – | – | – | – | – | – | –
2 | S=C(NC1CCCCC1)c1cnc(-c2ccc(Cl)cc2)c(-c2ccc(Cl)cc2)n1 | 5.8 | 6.1 (≈ 2.7 µg/mL) | – | – | – | – | – | – | – | – | – | –
3 | Cc1c(C(=O)NN2CCCCC2)nn(-c2ccc(Cl)cc2Cl)c1-c1ccc(Cl)cc1 [RIMONABANT] | – | < 1.1 | 1360 | 0.68 | – | 1.11 | 1.69 | 1950 | 900 | – | – | 85

More lines, main results first:

Row | IC50 (Cannabinoid receptor 1) [nM] | solubility [1] [µM] | concentration at 0.5 h [2] [nM] | concentration at 6 h [3] [µmol/g] | concentration at 168 h [4] [nM] | concentration at 0.5 h [5] [µmol/g] | concentration at 2 h [6] [µmol/g] | concentration at 2 h [7] [nM] | concentration at 6 h [8] [nM] | concentration at 168 h [9] [µmol/g] | SMILES | Activity (Mus musculus [10]) [%] | Activity (Mus musculus [11]) [%]
4 | 4.5 | 6.6 (≈ 3.16 µg/mL) | – | – | – | – | – | – | – | – | FC1(F)CCC(NC(=S)c2cnc(-c3ccc(Cl)cc3)c(-c3ccc(Cl)cc3)n2)CC1 | – | –
5 | 2.9 | < 0.1 | 136 | 0.07 | 24 | 0.05 | 0.08 | 153 | 148 | – | COCc1nc(-c2ccc(Cl)cc2)c(-c2ccc(Cl)cc2)nc1C(=O)NC1CCC(F)(F)CC1 | – | –
6 | 2.4 | < 0.1 | 403 | 0.14 | 32 | 0.18 | 0.32 | 604 | 137 | 0.05 | COCc1nc(-c2ccc(Cl)cc2)c(-c2ccc(Cl)cc2)nc1C(=S)NC1CCC(F)(F)CC1 | 85 | –
7 | 5.3 | < 0.1 | – | – | – | – | – | – | – | – | O=C(NC1CCC(F)(F)CC1)c1cnc(-c2ccc(Cl)cc2)c(-c2ccc(Cl)cc2)n1 | – | –
